Laboratory results reported in ChEMBL document CHEMBL3351539, “"On water" expedient synthesis of 3-indolyl-3-hydroxy oxindole derivatives and their anticancer activity in vitro” (Eur J Med Chem, 2014).
In brackets after ≈: the same amount, converted by molar mass. Activity calls are given as the source filed them. No cut-off for these calls is given here.

How the values were obtained:
[1] = Cytotoxicity against human U937 cells assessed as growth inhibition after 24 hrs by MTT assay; conditions: U-937, 24 h
[2] = system: MCF7; assay: Cytotoxicity against human MCF7 cells assessed as growth inhibition after 24 hrs by MTT assay; conditions: MCF7, 24 h
[3] = system: THP-1; assay: Cytotoxicity against human THP1 cells assessed as growth inhibition after 24 hrs by MTT assay; conditions: THP-1, 24 h
[4] = system: MCF7; assay: Ratio of etoposide IC50 to compound IC50 for human MCF7 cells assessed as growth inhibition after 24 hrs by MTT assay
[5] = system: A549; assay: Cytotoxicity against human A549 cells assessed as growth inhibition after 24 hrs by MTT assay; conditions: A549, 24 h
[6] = system: U-937; assay: Ratio of etoposide IC50 to compound IC50 for human U937 cells assessed as growth inhibition after 24 hrs by MTT assay
[7] = system: U-937; assay: Cytotoxicity against human U937 cells assessed as nuclear condensation at IC50 by light microscopy; format: functional, cell-based
Summary of the method: (§1)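 U937 cells were exposed to one concentration per derivative and examined by light microscopy at 400X against untreated controls with intact cells. Cells were scored for shrinkage in cell size, nuclear condensation and formation of apoptotic bodies.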

[8] = system: U-937; assay: Cytotoxicity against human U937 cells assessed as shrinkage in cell size at IC50 by light microscopy; format: functional, cell-based
Summary of the method: as §1

[9] = system: U-937; assay: Cytotoxicity against human U937 cells assessed as formation of apoptotic bodies at IC50 by light microscopy; format: functional, cell-based
Summary of the method: as §1

Cc1ccc2[nH]cc(C3(O)C(=O)Nc4ccc(F)cc43)c2c1 (centres undefined)
IC50 [1]: 35.5 µg/mL (≈ 120 µM)

O=C1Nc2ccc(OC(F)(F)F)cc2C1(O)c1c[nH]c2ccccc12 (centres undefined)
IC50 [1]: 16.8 µg/mL (≈ 48.2 µM) | IC50 [2]: 71.5 µg/mL (≈ 205 µM) | IC50 [3]: 13.7 µg/mL (≈ 39.4 µM)

O=C1Nc2ccc(OC(F)(F)F)cc2C1(O)c1c[nH]c2ccc(Br)cc12 (centres undefined)
Ratio IC50 [4]: 1 | IC50 [2]: 5.47 µg/mL (≈ 12.8 µM) | IC50 [5]: 13 µg/mL (≈ 30.4 µM)

COc1ccc2[nH]cc(C3(O)C(=O)Nc4ccc(Cl)cc43)c2c1 (centres undefined)
IC50 [1]: 39.8 µg/mL (≈ 121 µM)

O=C1Nc2ccc(F)cc2C1(O)c1c[nH]c2ccccc12 (centres undefined)
IC50 [1]: 43.7 µg/mL (≈ 155 µM)

O=C1Nc2ccc(Br)cc2C1(O)c1c[nH]c2ccc(Br)cc12 (centres undefined)
IC50 [1]: 43.3 µg/mL (≈ 103 µM) | IC50 [2]: 68.7 µg/mL (≈ 163 µM) | IC50 [3]: 86.1 µg/mL (≈ 204 µM) | IC50 [5]: 25.1 µg/mL (≈ 59.5 µM)

COc1cc([C@@H]2c3cc4c(cc3[C@@H](O[C@@H]3O[C@@H]5CO[C@@H](C)O[C@H]5[C@H](O)[C@H]3O)[C@H]3COC(=O)[C@H]23)OCO4)cc(OC)c1O [ETOPOSIDE]
IC50 [1]: 6.14 µg/mL (≈ 10.4 µM) | IC50 [2]: 17.8 µg/mL (≈ 30.2 µM) | IC50 [5]: 10.7 µg/mL (≈ 18.2 µM)

O=C1N(Cc2ccccc2Cl)c2ccccc2C1(O)c1c[nH]c2ccc(Br)cc12 (centres undefined)
IC50 [1]: 7.16 µg/mL (≈ 15.3 µM) | IC50 [2]: 22.3 µg/mL (≈ 47.7 µM) | IC50 [3]: 7.37 µg/mL (≈ 15.8 µM) | IC50 [5]: 16.2 µg/mL (≈ 34.5 µM)

O=C1N(Cc2ccc(Br)cc2)c2ccc(Cl)cc2C1(O)c1c[nH]c2ccc(Br)cc12 (centres undefined)
IC50 [1]: 12.2 µg/mL (≈ 22.2 µM) | IC50 [2]: 20.4 µg/mL (≈ 37.3 µM) | IC50 [3]: 6.06 µg/mL (≈ 11.1 µM) | IC50 [5]: 18.4 µg/mL (≈ 33.6 µM)

O=C1N(Cc2ccccc2)c2ccccc2C1(O)c1c[nH]c2ccc(Br)cc12 (centres undefined)
IC50 [1]: 17.1 µg/mL (≈ 39.4 µM) | IC50 [2]: 31.2 µg/mL (≈ 72.1 µM) | IC50 [3]: 14.2 µg/mL (≈ 32.7 µM) | IC50 [5]: 25.1 µg/mL (≈ 57.9 µM)

CN1C(=O)C(O)(c2c[nH]c3ccccc23)c2ccccc21 (centres undefined)
IC50 [2]: 49 µg/mL (≈ 176 µM)

O=C1Nc2ccc(F)cc2C1(O)c1c[nH]c2ccc(Br)cc12 (centres undefined)
IC50 [3]: 76 µg/mL (≈ 210 µM)

COc1ccc2[nH]cc(C3(O)C(=O)Nc4ccc(F)cc43)c2c1 (centres undefined)
IC50 [1]: 55.9 µg/mL (≈ 179 µM)

O=C1N(Cc2ccccc2)c2ccccc2C1(O)c1c[nH]c2ccccc12 (centres undefined)
IC50 [1]: 43 µg/mL (≈ 121 µM) | IC50 [3]: 64.5 µg/mL (≈ 182 µM) | IC50 [5]: 22.8 µg/mL (≈ 64.2 µM)

O=C1Nc2ccc(Cl)cc2C1(O)c1c[nH]c2ccccc12 (centres undefined)
IC50 [1]: 19.8 µg/mL (≈ 66.3 µM)

O=C1N(Cc2ccccc2Br)c2ccccc2C1(O)c1c[nH]c2ccc(Br)cc12 (centres undefined)
IC50 [1]: 14.9 µg/mL (≈ 29.1 µM) | IC50 [2]: 24.7 µg/mL (≈ 48.3 µM) | IC50 [3]: 6.93 µg/mL (≈ 13.5 µM) | IC50 [5]: 29.8 µg/mL (≈ 58.1 µM)

O=C1Nc2ccc(Cl)cc2C1(O)c1c[nH]c2ccc(Br)cc12 (centres undefined)
IC50 [1]: 25.3 µg/mL (≈ 67 µM) | IC50 [2]: 95.5 µg/mL (≈ 253 µM) | IC50 [3]: 98.5 µg/mL (≈ 261 µM) | IC50 [5]: 19.8 µg/mL (≈ 52.5 µM)

O=C1N(Cc2ccccc2Cl)c2ccc(Cl)cc2C1(O)c1c[nH]c2ccccc12 (centres undefined)
Ratio IC50 [6]: 0.5 | IC50 [1]: 4.89 µg/mL (≈ 11.6 µM) | IC50 [2]: 20.6 µg/mL (≈ 48.7 µM) | IC50 [3]: 7.01 µg/mL (≈ 16.6 µM) | IC50 [5]: 15.8 µg/mL (≈ 37.2 µM)

O=C1Nc2ccc(I)cc2C1(O)c1c[nH]c2ccccc12 (centres undefined)
IC50 [1]: 21.6 µg/mL (≈ 55.3 µM)

Cc1ccc2[nH]cc(C3(O)C(=O)Nc4ccc(I)cc43)c2c1 (centres undefined)
IC50 [1]: 23.1 µg/mL (≈ 57.3 µM) | IC50 [2]: 84.5 µg/mL (≈ 209 µM) | IC50 [3]: 87.1 µg/mL (≈ 216 µM) | IC50 [5]: 25.2 µg/mL (≈ 62.3 µM)

O=C1N(Cc2ccccc2Cl)c2ccc(Cl)cc2C1(O)c1c[nH]c2ccc(Br)cc12 (centres undefined)
Ratio IC50 [6]: 0.5 | IC50 [1]: 5.31 µg/mL (≈ 10.6 µM) | IC50 [2]: 21.3 µg/mL (≈ 42.3 µM) | IC50 [3]: 6.12 µg/mL (≈ 12.2 µM) | IC50 [5]: 16.5 µg/mL (≈ 32.9 µM)

O=C1Nc2ccc(Br)cc2C1(O)c1c[nH]c2ccccc12 (centres undefined)
IC50 [1]: 19.3 µg/mL (≈ 56.2 µM) | IC50 [5]: 72.5 µg/mL (≈ 211 µM)

COc1ccc2[nH]cc(C3(O)C(=O)N(Cc4ccccc4Cl)c4ccc(Cl)cc43)c2c1 (centres undefined)
Ratio IC50 [6]: 0.5 | IC50 [1]: 6.07 µg/mL (≈ 13.4 µM) | Activity [7]: Active | Ratio IC50 [4]: 1 | IC50 [2]: 10.8 µg/mL (≈ 23.9 µM) | IC50 [3]: 4.27 µg/mL (≈ 9.42 µM) | Activity [8]: Active | Activity [9]: Active | IC50 [5]: 14.1 µg/mL (≈ 31.1 µM)

Cc1ccc2c(c1)C(O)(c1c[nH]c3ccccc13)C(=O)N2 (centres undefined)
IC50 [1]: 83.4 µg/mL (≈ 300 µM)

O=C1N(Cc2ccccc2Cl)c2ccccc2C1(O)c1c[nH]c2ccccc12 (centres undefined)
IC50 [1]: 15 µg/mL (≈ 38.5 µM) | IC50 [2]: 39.3 µg/mL (≈ 101 µM) | IC50 [3]: 6.97 µg/mL (≈ 17.9 µM) | IC50 [5]: 28.1 µg/mL (≈ 72.4 µM)

O=C1Nc2c(Cl)cccc2C1(O)c1c[nH]c2ccccc12 (centres undefined)
IC50 [3]: 86.1 µg/mL (≈ 288 µM)

O=C1N(Cc2ccccc2)c2ccc(Cl)cc2C1(O)c1c[nH]c2ccccc12 (centres undefined)
Ratio IC50 [6]: 0.5 | IC50 [1]: 4.33 µg/mL (≈ 11.1 µM) | Activity [7]: Active | IC50 [2]: 24 µg/mL (≈ 61.8 µM) | IC50 [3]: 5.03 µg/mL (≈ 12.9 µM) | Activity [8]: Active | Activity [9]: Active | IC50 [5]: 18.3 µg/mL (≈ 47.1 µM)

COc1ccc2[nH]cc(C3(O)C(=O)N(Cc4ccccc4Cl)c4ccccc43)c2c1 (centres undefined)
IC50 [1]: 7.6 µg/mL (≈ 18.1 µM) | Ratio IC50 [4]: 1 | IC50 [2]: 13.4 µg/mL (≈ 32.1 µM) | IC50 [3]: 5.6 µg/mL (≈ 13.4 µM) | IC50 [5]: 33.1 µg/mL (≈ 79 µM)

O=C1Nc2ccc(I)cc2C1(O)c1c[nH]c2ccc(F)cc12 (centres undefined)
IC50 [3]: 62.4 µg/mL (≈ 153 µM) | IC50 [5]: 43.7 µg/mL (≈ 107 µM)

O=C1N(Cc2ccccc2)c2ccc(Cl)cc2C1(O)c1c[nH]c2ccc(Br)cc12 (centres undefined)
IC50 [1]: 8.02 µg/mL (≈ 17.1 µM) | Activity [7]: Active | Ratio IC50 [4]: 1 | IC50 [2]: 8.64 µg/mL (≈ 18.5 µM) | IC50 [3]: 7.12 µg/mL (≈ 15.2 µM) | Activity [8]: Active | Activity [9]: Active | IC50 [5]: 13.3 µg/mL (≈ 28.5 µM)

COc1ccc2[nH]cc(C3(O)C(=O)Nc4ccc(I)cc43)c2c1 (centres undefined)
IC50 [3]: 69.2 µg/mL (≈ 165 µM)
